Calls of active or inactive are those of the source. The rule behind the calls is not given here.
Tests used:
Cannabinoid receptor 2 [1] = target: T1, Cannabinoid receptor 2 (Homo sapiens, UniProt P34972); assay: Displacement of [3H]-CP-55940 from human CB2 receptor expressed in HEK293 cell membranes at 1 to 10 uM after 90 mins relative to control
Cannabinoid receptor 1 = Cannabinoid receptor 1 (Homo sapiens, UniProt P21554); assay: Displacement of [3H]-CP-55940 from human CB1 receptor expressed in HEK293 cell membranes after 90 mins by radioligand binding assay
Chain of Cannabinoid receptor 1 (P21554 whole entry): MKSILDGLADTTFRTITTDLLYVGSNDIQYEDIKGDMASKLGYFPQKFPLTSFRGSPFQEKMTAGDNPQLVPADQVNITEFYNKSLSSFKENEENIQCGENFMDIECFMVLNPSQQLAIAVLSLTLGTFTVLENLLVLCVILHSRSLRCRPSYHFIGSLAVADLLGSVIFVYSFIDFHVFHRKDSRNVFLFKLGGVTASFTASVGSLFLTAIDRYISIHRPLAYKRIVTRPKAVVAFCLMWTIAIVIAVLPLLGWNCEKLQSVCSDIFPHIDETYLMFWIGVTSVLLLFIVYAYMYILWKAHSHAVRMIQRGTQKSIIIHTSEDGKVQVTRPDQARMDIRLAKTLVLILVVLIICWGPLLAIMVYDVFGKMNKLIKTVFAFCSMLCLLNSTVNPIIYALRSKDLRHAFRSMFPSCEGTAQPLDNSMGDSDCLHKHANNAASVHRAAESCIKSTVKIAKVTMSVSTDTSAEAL

Cannabinoid receptor 2 [2] = target: T1, Cannabinoid receptor 2; assay: Displacement of [3H]-CP-55940 from human CB2 receptor expressed in HEK293 cell membranes after 90 mins by radioligand binding assay
How it was run: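 Compounds were screened at 1 and 10 µM; those displacing over 50% were run at 0.1nM–10µM. Ki by Cheng-Prusoff from IC50. At least three experiments, duplicate.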

HEK293 = assay: Selectivity index, ratio of Ki for human CB1 receptor expressed in HEK293 cell membranes to Ki for human CB2 receptor expressed in HEK293 cell membranes; assay type: cell-based
[3] = target: Cannabinoid receptor 1 (CB1) (Homo sapiens, UniProt P21554); assay: Displacement of [3H]-CP-55940 from human CB1 receptor expressed in HEK293 cell membranes at 1 to 10 uM after 90 mins relative to control; conditions: membranes of HEK293 cells expressing human CB1 receptor, probe [3H]-CP-55940
Chain of Cannabinoid receptor 1 (CB1) (P21554 whole entry): as above

Cannabinoid receptor 2 [4] = target: T1, Cannabinoid receptor 2
Cannabinoid receptor 2 [5] = target: T1, Cannabinoid receptor 2; assay: Inverse agonist activity at human CB2 receptor expressed in CHO-K1 cells assessed as increase in NKH-477-induced intracellular cAMP levels after 30 mins by luminescence assay; assay type: functional, cell-based
How it was run: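 CHO-K1 cells stably overexpressing human CB2, plated 30,000 cells/well and held overnight at 37 °C, 5% CO2. Compounds were added with NKH-477 (water-soluble forskolin analogue; 3x of 25µM solution) for 30 min at 37°C. cAMP was read by enzyme-fragment-complementation chemiluminescence. Values are normalized to NKH-477 alone as 100% response. Three independent experiments, triplicate.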

Cannabinoid receptor 2 [6] = target: T1, Cannabinoid receptor 2; assay: Antagonist activity at human CB2 receptor expressed in CHO-K1 cells assessed as increase in NKH-477-induced intracellular cAMP levels preincubated for 15 mins followed by JWH-133 addition after 30 mins by luminescence assay; assay type: functional, cell-based

T1 sequence (P34972 whole entry): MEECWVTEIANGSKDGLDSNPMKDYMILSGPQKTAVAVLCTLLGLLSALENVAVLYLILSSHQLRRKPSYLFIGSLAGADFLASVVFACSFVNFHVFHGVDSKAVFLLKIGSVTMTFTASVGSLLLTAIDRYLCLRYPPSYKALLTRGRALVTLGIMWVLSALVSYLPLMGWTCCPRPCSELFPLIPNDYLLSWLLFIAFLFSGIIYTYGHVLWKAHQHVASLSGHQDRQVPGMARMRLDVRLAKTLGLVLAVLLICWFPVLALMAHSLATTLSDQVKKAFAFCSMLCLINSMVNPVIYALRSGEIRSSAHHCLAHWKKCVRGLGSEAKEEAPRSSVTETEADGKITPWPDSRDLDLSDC

Row | SMILES | inhibition (Cannabinoid receptor 2 [1]) [%] | Ki (Cannabinoid receptor 1) [µM] | Ki (Cannabinoid receptor 2 [2]) [nM] | Ratio Ki (HEK293) | inhibition at 1.5 h, up to 10 µM [3] [%] | IC50 (Cannabinoid receptor 2 [4]) [nM] | Activity (Cannabinoid receptor 2 [5]) | Activity (Cannabinoid receptor 2 [6])
1 | CCc1c(C(=O)Nc2ccc3ccccc3c2)cc(C)n1-c1ccccc1 | > 50 | 0.633 | 57 | 11.1 | > 50 | – | – | –
2 | CCOC(=O)c1c(NC(=O)C23CC4CC(CC(C4)C2)C3)sc2c1CCCC2 | > 50 | 1.01 | 2.15 | 469 to 500 | > 50 | 475 | – | –
3 | Cc1cc(C(=O)NC(C)c2ccccc2)c(C)n1-c1ccccc1 (configuration not stated) | > 50 | 2.62 | 546 | 4.8 | > 50 | – | – | –
4 | CCOC(=O)c1cc(-c2ccccc2)sc1NS(=O)(=O)c1ccccc1 | > 50 | > 10 | > 10000 | – | > 50 | – | – | –
5 | CCc1c(C(=O)NC(C)c2ccccc2)cc(C)n1-c1ccccc1 (configuration not stated) | > 50 | 3.74 | 540 | 6.92 | > 50 | – | – | –
6 | CCOC(=O)c1c(NS(C)(=O)=O)sc2c1CCCC2 | > 50 | > 10 | > 10000 | – | > 50 | – | – | –
7 | CCOC(=O)c1cc(-c2ccccc2)sc1NC(=O)c1cccc2ccccc12 | > 50 | > 10 | 59.8 | > 167 | > 50 | – | – | –
8 | Cc1cc(C(=O)Nc2cccc3ccccc23)c(C)n1-c1ccccc1 | > 50 | 0.317 | 84.2 | 3.76 | > 50 | – | – | –
9 | CCOC(=O)c1c(NS(=O)(=O)c2ccc(Cl)cc2)sc2c1CCCC2 | > 50 | > 10 | > 10000 | – | > 50 | – | – | –
10 | CCc1c(C(=O)NC23CC4CC(CC(C4)C2)C3)cc(C)n1-c1ccccc1 | > 50 | 1.2 | 6.15 | 195 to 200 | > 50 | 398 | Active | Active
11 | CCOC(=O)c1c(N)sc2c1CCCC2 | > 50 | > 10 | > 10000 | – | > 50 | – | – | –
12 | CCOC(=O)c1cc(-c2ccccc2)sc1NS(=O)(=O)c1ccc(Cl)cc1 | > 50 | > 10 | > 10000 | – | > 50 | – | – | –
13 | Cc1cc(C(=O)Nc2ccc3ccccc3c2)c(C)n1-c1ccccc1 | > 50 | 0.281 | 58.3 | 4.82 | > 50 | – | – | –
14 | CCOC(=O)c1c(NC(=O)c2cccc3ccccc23)sc2c1CCCC2 | > 50 | 1.37 | 16.8 | 80 to 81.7 | > 50 | – | – | –
15 | CCc1c(C(=O)Nc2cccc3ccccc23)cc(C)n1-c1ccccc1 | > 50 | 0.505 | 20 | 25 | > 50 | – | – | –
16 | CCOC(=O)c1c(NC(=O)CCc2ccccc2)sc2c1CCCC2 | > 50 | > 10 | 112 | > 89.4 | > 50 | – | – | –

Row | SMILES | inhibition (Cannabinoid receptor 2 [1]) [%] | Ki (Cannabinoid receptor 1) [µM] | Ki (Cannabinoid receptor 2 [2]) [nM] | Ratio Ki (HEK293) | inhibition at 1.5 h, up to 10 µM [3] [%] | IC50 (Cannabinoid receptor 2 [4]) [nM] | Activity (Cannabinoid receptor 2 [5]) | Activity (Cannabinoid receptor 2 [6])
17 | CCOC(=O)c1cc(-c2ccccc2)sc1NS(C)(=O)=O | > 50 | > 10 | > 10000 | – | > 50 | – | – | –
18 | Cc1cc(C(=O)O)c(C)n1-c1ccccc1 | > 50 | > 10 | > 10000 | – | > 50 | – | – | –
19 | Cc1cc(C(=O)NC2CCCCC2)c(C)n1-c1ccccc1 | > 50 | > 10 | 168 | > 59.6 | > 50 | – | – | –
20 | CCOC(=O)c1c(NS(=O)(=O)c2ccccc2)sc2c1CCCC2 | > 50 | > 10 | 1990 | > 5.02 | > 50 | – | – | –
21 | CCOC(=O)c1cc(-c2ccccc2)sc1N(S(=O)(=O)c1ccc2ccccc2c1)S(=O)(=O)c1ccc2ccccc2c1 | > 50 | > 10 | > 10000 | – | > 50 | – | – | –
22 | CCOC(=O)c1cc(-c2ccccc2)sc1NC(=O)c1ccc2ccccc2c1 | > 50 | > 10 | > 10000 | – | > 50 | – | – | –
23 | Cc1cc(C(=O)NCCc2ccccc2)c(C)n1-c1ccccc1 | > 50 | 5.93 | 584 | 10.2 | > 50 | – | – | –
24 | CCOC(=O)c1cc(-c2ccccc2)sc1NS(=O)(=O)c1cccc2ccccc12 | > 50 | > 10 | > 10000 | – | > 50 | – | – | –
25 | CCc1c(C(=O)O)cc(C)n1-c1ccccc1 | > 50 | > 10 | > 10000 | – | > 50 | – | – | –
26 | CCc1c(C(=O)NCCc2ccccc2)cc(C)n1-c1ccccc1 | > 50 | > 10 | 718 | > 13.9 | > 50 | – | – | –
27 | CCOC(=O)c1c(NS(=O)(=O)c2cccc3ccccc23)sc2c1CCCC2 | > 50 | > 10 | 800 | > 12.5 | > 50 | – | – | –
28 | CCOC(=O)c1c(NC(=O)c2ccc3ccccc3c2)sc2c1CCCC2 | > 50 | > 10 | 1790 | > 5.6 | > 50 | – | – | –
29 | CCOC(=O)c1c(NS(=O)(=O)c2ccc3ccccc3c2)sc2c1CCCC2 | > 50 | > 10 | > 10000 | – | > 50 | – | – | –
30 | Cc1cc(C(=O)NC23CC4CC(CC(C4)C2)C3)c(C)n1-c1ccccc1 | > 50 | 0.518 | 7.59 | 68.3 | > 50 | 109 | Active | Active
31 | CCc1c(C(=O)NC2CCCCC2)cc(C)n1-c1ccccc1 | > 50 | 4.57 | 171 | > 26.8 | > 50 | – | – | –
32 | Cc1ccc(Cn2nc(C(=O)N[C@@H]3C(C)(C)[C@@H]4CC[C@@]3(C)C4)cc2-c2ccc(Cl)c(C)c2)cc1 | > 50 | – | – | – | > 50 | – | – | –
